Compound activity: PubChem, several laboratories
TAAR1 antag: human TAAR1 antagonists, primary screen, Fluo-8 calcium fluorescence, CHO RD-HGA16 cells. antagonist. inhibition, % at 3 µM. actives 1.5% (n = 360,000). AID 624466, 2012;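 active means inhibition above a per-plate cutoff, the mean inhibition of test compounds on that plate plus 3 SD, cut at about 49% in these data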;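 further: 0% = DMSO plus EC80 beta-PEA response and 100% = DMSO alone without agonist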
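Assay system: RD-HGA16 CHO cells with stable hTAAR1 and Gα16 / Reagent: EC80 β-phenethylamine stimulus / Doses: 3 µM, single point / Timing: dye loading 75 min at 37 °C, then 30 min room temperature / Measured by: Fluo-8 intracellular calcium dye fluorescence, real-time kinetic reads / Controls: vehicle wells and EC80 agonist wells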
TAAR1 ag: human TAAR1 agonists, primary screen, Fluo-8 calcium fluorescence, CHO RD-HGA16 cells; Trace amine-associated receptor 1 (Homo sapiens), Q96RJ0; vehicle wells 0%, saturating PEA agonist 100%; activation, % at 3 µM; actives 0.99% (n = 360,000); AID 624467, 2012;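 active means activation above the mean activation of all test compounds in the run plus 3 SD, cut at about 38% in these data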
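Repeats: no replicates (n 1) | Material: CHO-derived RD-HGA16 cells with stable Gα16 and human TAAR1 | Technique: Kinetic Fluo-8 calcium fluorescence | Schedule: 17-24 h seeding, 75 min 37 °C dye, 30 min RT | Evaluation: % activation from peak over basal fluorescence ratio, DMSO-to-PEA scaled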
MC4R antagonist: MC4R antagonists of cAMP signaling, primary screen, cell-based, TR-FRET, antagonist arm of biased-ligand search. Melanocortin receptor 4 (Homo sapiens), P32245. MC4R-expressing cells, MTII-stimulated cAMP, LANCE TR-FRET. inhibition, % at 6.5 µM. actives 0.48% (n = 360,000). AID 540295, 2011;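 active means inhibition above its plate's cutoff, the mean of tested wells on that plate plus 3 SD, cut at about 29% in these data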;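 further: 0% = Melanotan II alone and 100% = Melanotan II plus saturating MCL0020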
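Material: U2OS-MC4R stable cell line | Reagent: Melanotan II challenge after compound preincubation | Doses: One concentration, 6.5 µM nominal | Incubation: 30-min compound preincubation, 1-h Melanotan II challenge, 1-h detection, room temperature | Signal: TR-FRET cAMP assay | Replicates: One well per compound, no replicates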
Beta2AR agonist: beta2AR agonists driving receptor internalization, primary screen, cell-based, FAP fluorogen, flow cytometry; Am2.2-beta2AR cells; Beta-2 adrenergic receptor (Homo sapiens), P07550; actives 0.43% (n = 340,000); response, % (no concentration beside the values);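 active means response above a set limit, near 3 SD of response in nonfluorescent compounds, cut at about 42% in these data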
MC4R ag barr: MC4R agonists recruiting beta-arrestin, primary screen, cell-based, luminescence, agonist arm of biased-ligand search | actives 0.98% (n = 360,000) | U2OS MC4R beta-arrestin complementation; percent of melanotan II response, DMSO zero | activation, % at 8.9 µM;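 active means activation above a per-plate cutoff, the mean activation of sample wells on that plate plus 3 SD, cut at about 8% in these data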
m5-HT2A agonist: mouse Htr2a agonists via beta-arrestin recruitment, primary screen, cell-based, luminescence; 5-hydroxytryptamine receptor 2A (Mus musculus), P35363; CHO-K1 mHTR2A beta-arrestin complementation; percent of 30 µM serotonin response; activation, % at 7.6 µM; actives 0.66% (n = 360,000);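 active means activation above a run cutoff, the mean activation of all tested compounds plus 3 SD, cut at about 14% in these data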;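 further: 0% = plate median of compound wells and 100% = 30 µM serotonin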
Target sequence (P35363 whole entry, looked up): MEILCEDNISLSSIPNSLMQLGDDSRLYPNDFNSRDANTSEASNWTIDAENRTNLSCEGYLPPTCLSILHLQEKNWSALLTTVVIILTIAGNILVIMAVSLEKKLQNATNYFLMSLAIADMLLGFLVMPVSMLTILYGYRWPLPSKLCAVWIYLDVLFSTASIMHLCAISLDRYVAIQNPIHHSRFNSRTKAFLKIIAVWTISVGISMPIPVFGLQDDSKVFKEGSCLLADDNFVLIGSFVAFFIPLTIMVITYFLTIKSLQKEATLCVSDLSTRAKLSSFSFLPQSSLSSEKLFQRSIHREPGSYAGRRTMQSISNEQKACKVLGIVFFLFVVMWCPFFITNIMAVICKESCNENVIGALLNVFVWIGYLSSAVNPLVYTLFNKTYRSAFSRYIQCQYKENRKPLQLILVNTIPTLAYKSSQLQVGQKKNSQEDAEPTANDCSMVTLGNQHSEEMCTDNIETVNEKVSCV
MC4R barr conf: MC4R beta-arrestin agonists, retest, confirmation, cell-based, luminescence, U2OS; shares compounds with MC4R ag barr; U2OS MC4R beta-arrestin recruitment; scaled DMSO 0%, Melanotan II 100%; activation, % at 8.9 µM; actives 31% (n = 2,400); AID 602192, 2012;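 active means mean activation across replicates above the hit cutoff set in the earlier primary screen, cut at about 8% in these data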
MOR DOR agonist: agonists of MOR-DOR heterodimerization, counter-screen for MC4R biased agonist project, cell-based, luminescence | shares compounds with MC4R ag barr | U2OS PathHunter beta-arrestin, beta-gal luminescence; percent of deltorphin B response, DMSO zero | AID 602194, 2012 | activation, % at 9.2 µM | actives 5.8% (n = 2,400);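 active means mean activation across replicates exceeds the hit threshold derived in the earlier primary screen, cut at about 18% in these data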;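 further: 100% = deltorphin B at 0.9 µM final and 0% = DMSO alone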
Numbers without * were called inactive. Hits are enriched below; roughly 4.3% of the tested compounds scored in any of these assays.

How did CCOc1ccc(NC(=O)CN(C)C(=O)c2ccc(C)o2)cc1OCC do in these assays?
TAAR1 antag: -14; TAAR1 ag: 2; MC4R antagonist: 3; Beta2AR agonist: -11; MC4R ag barr: -1; m5-HT2A agonist: -1

Results for COc1ccc(CN(C)C(=O)c2cc(S(=O)(=O)Nc3ccccc3F)ccc2C)c(OC)c1 ?
TAAR1 antag: -23; TAAR1 ag: 1; MC4R antagonist: 11; Beta2AR agonist: 4; MC4R ag barr: 12*; m5-HT2A agonist: 2; MC4R barr conf: 1; MOR DOR agonist: 2

Results for Cc1ccc(C(=O)NCCc2cc3ccc(C)c(C)c3[nH]c2=O)cc1[N+](=O)[O-] ?
TAAR1 antag: -2; TAAR1 ag: -1; MC4R antagonist: 7; Beta2AR agonist: -5; MC4R ag barr: 9.6*; m5-HT2A agonist: 0; MC4R barr conf: 1; MOR DOR agonist: 3

What do the screens show for `COc1ccc(-c2csc(NC(=O)c3ccccc3C(=O)O)n2)cc1`?
TAAR1 antag: -5; TAAR1 ag: -2; MC4R antagonist: 3; Beta2AR agonist: -4; MC4R ag barr: -2; m5-HT2A agonist: -2

How did COc1ccc(CCNC(=O)/C(C#N)=C2\N=C(NC(=O)c3ccco3)c3ccccc32)cc1 do in these assays?
TAAR1 antag: 36; TAAR1 ag: 8; MC4R antagonist: 4; Beta2AR agonist: 32; MC4R ag barr: 14*; m5-HT2A agonist: -1; MC4R barr conf: -1; MOR DOR agonist: 2

Results for CCOC(=O)c1[nH]c2ccc(Cl)cc2c1NC(=O)/C=C/c1ccc2c(c1)OCO2 ?
TAAR1 antag: 1; TAAR1 ag: 2; MC4R antagonist: -2; Beta2AR agonist: -5; MC4R ag barr: 38*; m5-HT2A agonist: 3; MC4R barr conf: 3; MOR DOR agonist: 4

Results for COc1ccc2cc3cc(C(=O)NCc4cccs4)oc3nc2c1 ?
TAAR1 antag: -4; TAAR1 ag: 12; MC4R antagonist: -5; Beta2AR agonist: 2; MC4R ag barr: 11*; m5-HT2A agonist: 1; MC4R barr conf: 7; MOR DOR agonist: 9

What do the screens show for `CC/C(=N/Nc1ccc(Cl)cc1)c1cnnc(SC)n1`?
TAAR1 antag: -7; TAAR1 ag: 2; MC4R antagonist: -11; Beta2AR agonist: -8; MC4R ag barr: 1; m5-HT2A agonist: -2

How did CCN(CC)CCCn1c(SCC(=O)Nc2cccc(F)c2)nnc1-c1ccoc1C do in these assays?
TAAR1 antag: -24; TAAR1 ag: -2; MC4R antagonist: 5; Beta2AR agonist: 7; MC4R ag barr: 0; m5-HT2A agonist: -3

How did Cc1ccc(OCC(=O)Nc2sc3c(c2C#N)CCC3)cc1C do in these assays?
TAAR1 antag: 42; TAAR1 ag: 8; MC4R antagonist: 3; Beta2AR agonist: 0; MC4R ag barr: 14*; m5-HT2A agonist: 5; MC4R barr conf: 2; MOR DOR agonist: 5

Results for O=C(c1cccc(OC2CCN(Cc3ccc(F)cc3)CC2)c1)N1CCCC1 ?
TAAR1 antag: -8; TAAR1 ag: -1; MC4R antagonist: 11; Beta2AR agonist: -7; MC4R ag barr: -3; m5-HT2A agonist: -10

Results for Cc1nc(Nc2cccc(O)c2)c2c3c(sc2n1)CCC3 ?
TAAR1 antag: -33; TAAR1 ag: -2; MC4R antagonist: -19; Beta2AR agonist: -1; MC4R ag barr: 0; m5-HT2A agonist: -2

How did CC(C)Oc1cccc(C(=O)C2CCCN(Cc3cnc(N4CCOCC4)s3)C2)c1 (centres undefined) do in these assays?
TAAR1 antag: 0; TAAR1 ag: 14; MC4R antagonist: 0; Beta2AR agonist: -20; MC4R ag barr: -2; m5-HT2A agonist: -7

Results for CC(=O)Nc1cc2nc3ccccc3oc-2cc1=O ?
TAAR1 antag: 5; TAAR1 ag: 0

Results for O=CNc1cc(-c2ccsc2)cn2c(-c3ccccc3)cnc12 ?
TAAR1 antag: 60*; TAAR1 ag: 8; MC4R antagonist: -5; MC4R ag barr: 32*; m5-HT2A agonist: -5; MC4R barr conf: 35*; MOR DOR agonist: 6

What do the screens show for `CSc1ccc(OC2(C)CCN(Cc3ccc(OC(C)C)cc3)C2)cc1` (centres undefined)?
TAAR1 antag: -4; TAAR1 ag: 2; MC4R antagonist: 11; MC4R ag barr: 4; m5-HT2A agonist: 0

What do the screens show for `O=C(Nc1ccc([N+](=O)[O-])cc1Cl)c1cccc([N+](=O)[O-])c1`?
TAAR1 antag: -9; TAAR1 ag: 4; MC4R antagonist: 5; MC4R ag barr: 12*; m5-HT2A agonist: 2; MC4R barr conf: 7; MOR DOR agonist: 11

Results for O=C(COC(=O)c1ccc2ccccc2c1)Nc1ncc(C(F)(F)F)cc1Cl ?
TAAR1 antag: 13; TAAR1 ag: 2; MC4R antagonist: 3; Beta2AR agonist: -8; MC4R ag barr: 10*; m5-HT2A agonist: 1; MC4R barr conf: 6; MOR DOR agonist: 4

What do the screens show for `C#CCn1c(=NC(=O)c2ccco2)sc2cccc(Cl)c21`?
TAAR1 antag: -24; TAAR1 ag: -1; MC4R antagonist: -8; Beta2AR agonist: -5; MC4R ag barr: 33*; m5-HT2A agonist: -1; MC4R barr conf: 5; MOR DOR agonist: 11

What do the screens show for `Cc1[nH]nc2nc(SCC(=O)NC3CCCCC3)n(-c3ccc(Br)cc3)c(=N)c12`?
TAAR1 antag: 0; TAAR1 ag: 0; MC4R antagonist: 20; Beta2AR agonist: 0; MC4R ag barr: 17*; m5-HT2A agonist: 0; MC4R barr conf: 8; MOR DOR agonist: 23*
